The nature of data set [1]: Stability of the compound in human plasma assessed as parent compound remaining at […] measured after 2 hrs by LC-MS/MS analysis. The format is ADME, cell-free. Conditions: read-out: Stability. Put shortly:
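Plasma is thawed, spun at 1400 RCF for 15 min at 4 °C, and supernatant used. Compound (final 1 μM, diluted from acetonitrile/water stock) is incubated in human plasma 2 h at 37 °C with gentle shaking. Aliquots at 0, 15, 30, 60 and 120 min are precipitated with acetonitrile containing internal standard and analyzed by LC–MS/MS. The 0 min reference uses heat-inactivated plasma (56 °C, 45 min). Value is mean % remaining at 2 h.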

The target in data set [2] is T1, DNA topoisomerase 1 (Homo sapiens, UniProt P11387).
T1 sequence (P11387 whole entry): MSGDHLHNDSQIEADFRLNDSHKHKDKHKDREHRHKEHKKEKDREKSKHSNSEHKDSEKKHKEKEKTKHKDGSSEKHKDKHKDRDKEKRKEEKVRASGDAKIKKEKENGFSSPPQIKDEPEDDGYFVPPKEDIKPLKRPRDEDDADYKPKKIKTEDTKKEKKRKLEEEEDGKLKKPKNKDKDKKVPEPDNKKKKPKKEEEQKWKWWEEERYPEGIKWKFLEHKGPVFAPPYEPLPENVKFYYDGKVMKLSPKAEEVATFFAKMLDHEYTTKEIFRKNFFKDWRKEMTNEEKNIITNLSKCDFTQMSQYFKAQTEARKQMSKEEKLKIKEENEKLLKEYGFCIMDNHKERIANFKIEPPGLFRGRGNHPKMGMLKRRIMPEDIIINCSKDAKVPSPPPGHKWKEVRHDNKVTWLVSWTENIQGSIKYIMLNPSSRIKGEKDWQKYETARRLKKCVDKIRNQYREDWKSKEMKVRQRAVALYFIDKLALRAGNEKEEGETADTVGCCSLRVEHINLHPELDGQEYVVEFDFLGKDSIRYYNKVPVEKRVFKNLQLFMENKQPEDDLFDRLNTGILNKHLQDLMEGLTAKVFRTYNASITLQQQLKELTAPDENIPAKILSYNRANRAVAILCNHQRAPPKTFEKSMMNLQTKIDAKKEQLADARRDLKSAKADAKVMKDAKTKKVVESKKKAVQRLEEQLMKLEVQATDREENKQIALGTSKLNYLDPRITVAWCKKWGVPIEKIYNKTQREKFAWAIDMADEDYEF
Nature of the data set: Poison activity at recombinant human TOP1 expressed in baculovirus infected Sf9 insect cells assessed as decrease in relaxed supercoiled pBS(SK+) DNA mobility measured after 30 mins by ethidium bromide staining based agarose gel electrophoresis. Put shortly: (§1)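 Top1 is recombinant human enzyme purified from baculovirus-infected Sf-9 cells. Supercoiled pBS (SK+) DNA (90 fmol) is incubated with 30 fmol Top1 (3:1 DNA:enzyme molar ratio) in relaxation buffer, with compound added simultaneously, 30 min at 37 °C. Relaxed isomers are resolved on 1% agarose and percent relaxation inhibition is quantified. Triplicate, mean ± SD.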

Data set [3] relates to MEF. The experiment in a line: Cytotoxicity against TDP1-positive MEF cells assessed as reduction in cell viability measured after 72 hrs by MTT assay. It is filed as functional, cell-based. Conditions: Mus musculus. Put shortly:
(§2)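 Cell lines are HCT116, HeLa, NIH:OVCAR-3, and primary TDP1+/+ and TDP1−/− mouse embryonic fibroblasts, each exposed to variable compound concentrations. Viability is measured by MTT. Percent inhibition at each concentration is calculated against untreated control, and IC50 is estimated from these values.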

For data set [4], the system named is MEF. Nature of the data set: Cytotoxicity against TDP1-deficient MEF cells assessed as reduction in cell viability measured after 72 hrs by MTT assay. It is filed as functional, cell-based. Conditions: Mus musculus. The method in brief: as §2
In data set [5] the test system is DNA. The experiment in a line: Binding affinity to Escherichia coli pBS(SK+) DNA assessed as TOP1-mediated unwinding effect at 20 to 200 uM measured after 15 mins by EtBr staining based agarose gel electrophoresis method. It is filed as nucleic-acid assay. The method in brief: (§3)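 Relaxed pBS (SK+) substrate made by treating supercoiled plasmid with excess Top1, then proteinase K digestion at 37 °C, phenol/chloroform extraction and ethanol precipitation. Reactions hold 50 fmol relaxed DNA with compound (20, 50, 100, 200 μM) and are incubated 15 min at 37 °C. Read-out is 1% agarose gel stained with 0.5 μg/mL EtBr under UV, scoring net negative supercoiling.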

The test system of data set [6] is Calf thymus DNA. Nature of the data set: Displacement of ethidium bromide from calf thymus DNA at 200 uM by fluorescence assay. It is filed as nucleic-acid assay. As to conditions: Bos taurus. The method in brief:
(§4)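 Ethidium displacement fluorescence at 25 °C in fluorescence buffer containing 1 μM EtBr and 5 nM calf thymus DNA, with compound titrated 0–300 μM. Emission is read at 590 nm with 510 nm excitation and plotted as % EtBr bound.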

A further data set has as its system HCT-116. Nature of the data set: Cytotoxicity against human HCT116 cells assessed as reduction in cell viability measured after 72 hrs by MTT assay. The format is functional, cell-based. As to conditions: HCT-116, 72 h. Put shortly:
as §2

Data set [7] is described as follows: Cytotoxicity against human NIH:OVCAR3 cells assessed as reduction in cell viability measured after 72 hrs by MTT assay. It is filed as functional, cell-based. As to conditions: OVCAR-3, 72 h. Put shortly: as §2
Another data set deals with HEK293. Nature of the data set: Cytotoxicity against HEK293 cells assessed as reduction in cell viability measured after 72 hrs by MTT assay. The format is cell-based. Conditions: Homo sapiens, HEK293, 72 h. Put shortly: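 MTT cell survival assay in HEK293 cells (from the Developmental Therapeutics Program) exposed to a range of compound concentrations. Percent inhibition of viability at each concentration calculated relative to untreated control, and IC50 estimated from these values.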

Data set [8] concerns the target T1, DNA topoisomerase 1. Nature of the data set: Poison activity at TOP1 in human MCF7 cells assessed as decrease in relaxed supercoiled pBS(SK+) DNA mobility measured after 30 mins by ethidium bromide staining based agarose gel electrophoresis. It is filed as cell-based. Put shortly: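 The Top1 source is MCF7 whole-cell extract (endogenous enzyme). Extract is incubated with 0.3 μg supercoiled pBS (SK+) DNA and compound added together, 30 min at 37 °C, in relaxation buffer. Supercoiled and relaxed forms are separated on 1% agarose and percent relaxation inhibition is quantified. Triplicate, mean ± SD.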

Data set [9] deals with T2, DNA topoisomerase 1 (Homo sapiens) (UniProt P11387).
T2 sequence (whole entry): T1 sequence (P11387 whole entry)
The experiment in a line: Poison activity at recombinant human TOP1 expressed in baculovirus infected Sf9 insect cells assessed as decrease in relaxed supercoiled pBS(SK+) DNA mobility at 100 uM measured after 30 mins by ethidium bromide staining based agarose gel electrophoresis relative to control. More on the design: scale not given: the % may be the effect or the level left. Put shortly: as §1

The test system of data set [10] is DNA. The experiment in a line: Binding affinity to Escherichia coli pBS(SK+) DNA assessed as TOP1-mediated unwinding effect at 50 to 200 uM measured after 15 mins by EtBr staining based agarose gel electrophoresis method. It is filed as nucleic-acid assay. The method in brief:
as §3

Data set [11] relates to Calf thymus DNA. The experiment in a line: Displacement of ethidium bromide from calf thymus DNA up to 300 uM by fluorescence assay. The format is nucleic-acid assay. Conditions: Bos taurus. Put shortly: as §4
The target in data set [12] is T2, DNA topoisomerase 1 (Homo sapiens). Nature of the data set: Poison activity at recombinant human TOP1 expressed in baculovirus infected Sf9 insect cells assessed as decrease in relaxed supercoiled pBS(SK+) DNA mobility at 10 uM measured after 30 mins by ethidium bromide staining based agarose gel electrophoresis relative to control. The arrangement: scale not given: the % may be the effect or the level left. The method in brief: as §1

Data set [13] relates to Calf thymus DNA. Nature of the data set: Displacement of ethidium bromide from calf thymus DNA at 50 uM by fluorescence assay. The format is nucleic-acid assay. As to conditions: Bos taurus. The method in brief:
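Fluorescence ethidium displacement run at 25 °C with 1 μM EtBr and 5 nM calf thymus DNA in fluorescence buffer. Test compound titrated over 0–300 μM. EtBr emission read at 590 nm with excitation at 510 nm. Result expressed as % EtBr remaining bound.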

pIC50: −log10 of the molar value. Active and inactive are the calls of the source. The rule behind the calls is not given here.

`CC[C@@]1(O)C(=O)OCc2c1cc1n(c2=O)Cc2cc3ccccc3nc2-1` [CAMPTOTHECIN]: in [1], the remaining at 2 h stood at 15.7%.
With `COc1ccc(-c2ccc3ncc(-c4nnco4)c(NCCCn4ccnc4)c3c2)c(OC)c1`, the pIC50 at DNA topoisomerase 1 [2] is less than 5.00.
Turning to `COc1ccc(-c2ccc3ncc(-c4nnco4)c(NCCCn4ccnc4)c3c2)cc1`, the pIC50 was 5.54 in the data set on MEF [3]; 5.99 with MEF [4]; 5.63 with HCT-116; 5.63 in data set [7]; 5.08 in the data set on HEK293. In data set [1], the remaining at 2 h amounted to 93.3%. For the same compound, the result with DNA [5] and with Calf thymus DNA [6] was inactive.
In the case of `COc1ccc(-c2ccc3ncc(-c4nnc(C)o4)c(NCCN4CCOCC4)c3c2)cc1OC`, on DNA topoisomerase 1 [2], the pIC50 is less than 5.00.
Still for that read-out and setting: then `Fc1ccc(-c2ccc3ncc(-c4nnco4)c(NCCCn4ccnc4)c3c2)cc1`, with less than 5.00.
Still for that read-out and setting: then `Oc1ccc(-c2ccc3ncc(-c4nnco4)c(NCCCn4ccnc4)c3c2)cc1`, with less than 5.00; and `CCOC(=O)c1cnc2ccc(-c3ccc(OC)cc3)cc2c1NCCCn1ccnc1`, with less than 5.00.
With `COc1ccc(-c2ccc3ncc(-c4nnc(C)o4)c(NCCCn4ccnc4)c3c2)cc1`, on DNA topoisomerase 1 [2], the pIC50 is less than 5.00.
For `N#Cc1ccc(-c2ccc3ncc(-c4nnco4)c(NCCCn4ccnc4)c3c2)cc1`, the pIC50 on DNA topoisomerase 1 [2] is less than 5.00.
For the compound `COc1ccc(-c2ccc3ncc(-c4nnco4)c(NCCCN4CCOCC4)c3c2)cc1`, the pIC50 was 5.75 at DNA topoisomerase 1 [2] and 5.60 on DNA topoisomerase 1 [8]. For the same compound, the remaining at 2 h in [1] worked out at 83.4%.
With `COc1ccc(-c2ccc3ncc(-c4nnco4)c(NCCCN4CCOCC4)c3c2)cc1OC`, the pIC50 on DNA topoisomerase 1 [2] is less than 5.00.
Same read-out and setting: for `COc1ccc(-c2ccc3ncc(-c4nnco4)c(NCCCn4ccnc4)c3c2)c(C)c1` the value was less than 5.00.
Still for that read-out and setting: for `CNc1c(-c2nnco2)cnc2ccc(-c3ccc(OC)cc3)cc12` the value was less than 5.00.
Take `COc1ccc(-c2ccc3ncc(-c4nnco4)c(NCCN4CCOCC4)c3c2)cc1OC`: the pIC50 at DNA topoisomerase 1 [2] was less than 5.00. Besides, the Activity in data set [9] stood at 20%.
Consider `Cc1ccc(-c2ccc3ncc(-c4nnco4)c(NCCCN4CCOCC4)c3c2)cc1`, for which, on DNA topoisomerase 1 [2], the pIC50 is less than 5.00.
Same read-out and setting: then `COc1ccc(-c2ccc3ncc(-c4nnc(C)o4)c(NCCN4CCOCC4)c3c2)cc1`, with less than 5.00.
With `COc1ccc(-c2ccc3ncc(-c4nnco4)c(NCCN4CCOCC4)c3c2)cc1`, on DNA topoisomerase 1 [2], the pIC50 was less than 5.00. Also, the Activity in data set [9] worked out at 50%.
As for `CCOC(=O)c1cnc2ccc(-c3ccc(OC)c(OC)c3)cc2c1NCCCn1ccnc1`, the pIC50 on DNA topoisomerase 1 [2] is less than 5.00.
As to `COc1cc([C@@H]2c3cc4c(cc3[C@@H](O[C@@H]3O[C@@H]5CO[C@@H](C)O[C@H]5[C@H](O)[C@H]3O)[C@H]3COC(=O)[C@H]23)OCO4)cc(OC)c1O`, the result in the data set on DNA [10] and with Calf thymus DNA [11] was inactive.
`c1ccc(-c2ccc3ncc(-c4nnco4)c(NCCCn4ccnc4)c3c2)cc1`: the pIC50 on DNA topoisomerase 1 [2] is less than 5.00. Besides, the Activity in data set [12] was 40%.
Regarding `COc1ccc(-c2ccc3ncc(-c4nnc(N)o4)c(NCCCn4ccnc4)c3c2)cc1`, the pIC50 at DNA topoisomerase 1 [2] is less than 5.00.
`COc1ccc(-c2ccc3ncc(-c4nnco4)c(NCCn4ccnc4)c3c2)cc1`: the pIC50 at DNA topoisomerase 1 [2] was less than 5.00.
For `COc1cc(NS(C)(=O)=O)ccc1Nc1c2ccccc2nc2ccccc12`, the outcome with DNA [10] and in the data set with Calf thymus DNA [13] was Active.
On to `COc1ccccc1-c1ccc2ncc(-c3nnco3)c(NCCCn3ccnc3)c2c1`, for which the pIC50 at DNA topoisomerase 1 [2] is less than 5.00.
Still for that read-out and setting: for `COc1ccc(-c2ccc3ncc(-c4nnco4)c(NCCCn4ccnc4)c3c2)cc1OC` the value was less than 5.00.
